Assay results published in article PMC10922391 (Cell chemical biology, 2023).

Key:
[1] = system: S. sanguinis harboring toxicity reporter; assay: Competence-coupled toxicity reporter growth assay; type: cell-based; settings: 5-FOA final 1 mg/mL in THY; OD600 at 12 h; WT S. sanguinis + RT; n = 3
[2] = system: comCDE locus; assay: Luciferase reporter assay of comCDE locus activation; type: cell-based, S. sanguinis VMC66; settings: PcomCDEluc reporter; for activity relative to each other / activity class of CSP derivatives: luminescence, 20 min, 37 °C
Procedure, shortened: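 Overnight VMC66 PcomCDEluc reporter culture diluted 1:10 and held 30 min at 37 °C, 5% CO2. 198 μL per well received 2 μL DMSO or serially diluted synthetic peptide. After 20 min at 37 °C, 5% CO2, luminescence was read on a plate reader. EC50 values were fitted from three independent experiments.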

[3] = system: S. sanguinis; assay: CSP-induced DNA transformation efficiency; type: cell-based; settings: C+Y media
Procedure, shortened: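 Cultures grown in THY or C+Y (a chemically defined medium with 2.2 g/L yeast extract) at 37 °C, 5% CO2. Diluted culture (500 μL) mixed with 113 nM CSP and 10 ng target DNA (linear knockout cassette or blank plasmid). Incubated a further 90 min, then plated on THY with selective antibiotic. Colonies counted after two days. Mean of three independent replicates with standard deviation.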

Compound | activity relative to each other / activity class of CSP derivatives [2] | further results
O=C(O)c1[nH]c(=O)[nH]c(=O)c1F [5’-FOA, 5-Fluoroorotic acid] | – | competence-coupled growth defect with toxicity reporter, WT [1]: could induce significant growth defect in WT S. sanguinis background
H-DLRGVPNPWGWIFG-OH | – | potency of CSP analog lacking the C-terminal AA ([2]; Figure S1): significantly less-potent
H-DLRGVPNPWGWIFGR-OH [15mer] | similarly active | transformation efficiency, C+Y vs THY [3]: drop in transformation efficiency
H-FWDLRGVPNPWGWIFGR-OH [17mer] | inactive | –
H-TFWDLRGVPNPWGWIFGR-OH [18mer] | inactive | –
H-WDLRGVPNPWGWIFGR-OH [16mer] | similarly active | –
